Measured values from different studies.
Compare with care: the assays were run in different laboratories.
Target: Tyrosine-protein kinase receptor UFO (AXL, Homo sapiens, UniProt P30530)
Sequence (P30530 26-894, as in one of the studies): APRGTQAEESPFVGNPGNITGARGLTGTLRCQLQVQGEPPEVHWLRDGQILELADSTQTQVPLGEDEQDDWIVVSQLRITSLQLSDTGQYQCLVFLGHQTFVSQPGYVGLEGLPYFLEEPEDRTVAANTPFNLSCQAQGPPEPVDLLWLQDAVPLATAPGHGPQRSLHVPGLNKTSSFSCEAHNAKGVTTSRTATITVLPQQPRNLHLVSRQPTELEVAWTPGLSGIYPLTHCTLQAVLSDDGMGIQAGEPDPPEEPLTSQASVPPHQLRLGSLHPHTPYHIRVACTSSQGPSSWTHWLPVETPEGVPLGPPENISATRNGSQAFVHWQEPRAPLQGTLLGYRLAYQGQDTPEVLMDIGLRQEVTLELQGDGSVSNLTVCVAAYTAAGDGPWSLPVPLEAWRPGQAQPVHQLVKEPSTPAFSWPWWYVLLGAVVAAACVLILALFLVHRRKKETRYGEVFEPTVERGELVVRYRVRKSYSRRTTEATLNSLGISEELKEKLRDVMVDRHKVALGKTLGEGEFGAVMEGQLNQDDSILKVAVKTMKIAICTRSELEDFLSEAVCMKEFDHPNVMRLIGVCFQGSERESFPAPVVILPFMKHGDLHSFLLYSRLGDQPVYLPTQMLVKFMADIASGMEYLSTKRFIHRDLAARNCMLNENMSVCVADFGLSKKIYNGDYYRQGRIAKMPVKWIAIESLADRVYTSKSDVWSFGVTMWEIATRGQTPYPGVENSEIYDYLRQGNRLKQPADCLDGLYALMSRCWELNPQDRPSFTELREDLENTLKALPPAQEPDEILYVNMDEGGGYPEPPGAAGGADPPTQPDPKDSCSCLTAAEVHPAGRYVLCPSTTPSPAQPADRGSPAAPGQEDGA

With `FC(F)(F)Oc1cccc(-c2cnc3ccc(-c4ccncc4)nn23)c1` the remaining binding was 74% (cell-free assay; competition with immobilised ligand; 5 µM).
For `N[C@@H]1CCN(c2nccc(-c3cnn4ncccc34)n2)C1`, the remaining binding was 100% (binding; 1 µM).
`O=C(NCC1CCOCC1)c1n[nH]cc1NC(=O)c1c(F)cccc1F` has a remaining binding of 91% (binding; competition with immobilised ligand; 1 µM).
With `CNC(=O)[C@@H]1CC[C@@H](n2c(-c3ccc4cnccc4c3)nc3ccc(C(=O)NCc4cccc(C(N)=O)c4)cc32)C1` the remaining binding was 99% (binding; competition with immobilised ligand; 1 µM).
`NS(=O)(=O)c1cc(NC(=O)C2(c3ccccc3Cl)CC2)ccc1Oc1cccc(Cl)c1` gave a remaining binding of 89% (cell-free assay; competition with immobilised ligand; 1 µM).
`Cc1cnc(Nc2ccc(C(=O)N3CCC(N4CCCC4)CC3)cc2)nc1-c1cc2ccccc2s1` has a remaining binding of 1% (binding; competition with immobilised ligand; 1 µM).
The remaining binding of `CO[C@@H](C)c1c(Nc2ccc([C@@H](N(C)C(=O)C3CCS(=O)(=O)CC3)C(F)(F)F)cc2)cnc2cc(Cl)nn12` is reported as 77% (cell-free assay; competition with immobilised ligand; 1 µM).
With `F[C@@H]1CCN(c2nccc(-c3cnn4ncccc34)n2)C1` the remaining binding was 87% (binding; 1 µM).
`CC(=O)N1CCC(c2ccc(C(=O)NC3=NCCN3)cc2C(F)(F)F)CC1` gave a remaining binding of 100% (cell-free assay; competition with immobilised ligand; 1 µM).
For `c1cnn2ncc(-c3ccnc(N4CCC45COC5)n3)c2c1`, the remaining binding was 74% (binding; 1 µM).
`CNC(=O)c1ccc(Nc2ncc(C(F)(F)F)c(NCc3nccnc3N(C)S(C)(=O)=O)n2)cc1` has a remaining binding of 51% (cell-free assay; competition with immobilised ligand; 0.1 µM).
The remaining binding of `CC1CCCN1c1nccc(-c2cnn3ncccc23)n1` (stereo not drawn) is reported as 100% (binding; 1 µM).
`CCc1ccccc1C(=O)Nc1n[nH]c2c(C)c(F)c(C3C(C#N)=C(C)N(C)C(C)=C3C#N)cc12` gave a remaining binding of 100% (binding; competition with immobilised ligand; 1 µM).
`C=CC(=O)N1CCC(C(=O)NCC(=O)N2CCN(c3nc(-c4cnc(N)nc4C(F)F)nc(N4CCOCC4)n3)CC2)CC1` has a remaining binding of 97% (binding; competition with immobilised ligand; 1 µM).
The remaining binding of `C[C@@H](c1ccc(-n2cnc3c(N)ncnc32)cc1)N1CCc2nn(C)c(Cc3ccccc3)c2C1=O` is reported as 100% (binding; competition with immobilised ligand; 0.1 µM).
The remaining binding of `O=C(NCCCN1CCOCC1)c1ccc(Nc2ncc(Cl)c(-c3ccc(Cl)s3)n2)cc1` is reported as 76% (binding; competition with immobilised ligand; 1 µM).
`C[C@H]1CCN(c2nccc(-c3cnn4ncccc34)n2)C1` has a remaining binding of 49% (binding; 1 µM).
With `C[C@@H]1CN(c2ccc3ncc(-c4ccc5[nH]nc(C6CC6)c5c4)n3n2)C[C@H](C)O1` the remaining binding was 60% (binding; competition with immobilised ligand; 0.5 µM).
`O=C(c1ccc(Nc2ncc(Cl)c(-c3cc4ccccc4s3)n2)cc1)N1CCC(N2CCCC2)CC1` has a remaining binding of 1.4% (binding; competition with immobilised ligand; 1 µM).
`CN([C@@H]1CCc2c(CC(=O)O)c3cc(S(C)(=O)=O)ccc3n2C1)S(=O)(=O)c1ccc(F)cc1` gave a remaining binding of 100% (cell-free assay; competition with immobilised ligand; 1 µM).
With `N#Cc1ccccc1CSc1nnc2c(n1)[nH]c1ccccc12` the remaining binding was 65% (binding; competition with immobilised ligand; 10 µM).
For `CCCCN(CCCC)C(=O)CN1C[C@H](c2cc(OC)c3c(c2)OCO3)[C@@H](C(=O)O)[C@@H]1CC(C)(C)CCC`, the remaining binding was 100% (cell-free assay; competition with immobilised ligand; 1 µM).
`CC(C)(C)c1ccc(-c2nc(CBr)nn2-c2cccc(O)c2)cc1` gave a remaining binding of 84% (cell-free assay; competition with immobilised ligand; 10 µM).
The remaining binding of `CN(C)c1nccc(-c2cnc3ncccn23)n1` is reported as 100% (binding; 1 µM).
